From ChEMBL document CHEMBL1134108, “Expedited discovery of second generation NK-1 antagonists: identification of a nonbasic aryloxy substituent” (Bioorg Med Chem Lett, 2001)

Assays:
Substance-P receptor [1] = molecular target: T1, Substance-P receptor (Homo sapiens, UniProt P25103); assay: In vitro inhibition of binding of [125I]Bolton-Hunter SP to Tachykinin receptor 1 in human IM-9 cell line at a concentration of 10 nM; format: cell-based
Outline: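 Single-point screen at 10 nM test compound, run in triplicate, measuring displacement of [125I]Bolton-Hunter SP binding on human IM-9 cells expressing NK-1 receptors.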

[2] = Bioavailability in dog; format: ADME, organism-based, Canis lupus familiaris; details: in vivo
Canis familiaris = species: Canis familiaris; assay: In vitro microsome stability tested in dog liver expressed as percent remaining […]; format: functional; details: Canis lupus familiaris
Substance-P receptor [3] = molecular target: T1, Substance-P receptor; assay: In vitro inhibition of binding of [125I]Bolton-Hunter SP to Tachykinin receptor 1 in human IM-9 cell line; format: cell-based

T1 sequence (P25103 whole entry): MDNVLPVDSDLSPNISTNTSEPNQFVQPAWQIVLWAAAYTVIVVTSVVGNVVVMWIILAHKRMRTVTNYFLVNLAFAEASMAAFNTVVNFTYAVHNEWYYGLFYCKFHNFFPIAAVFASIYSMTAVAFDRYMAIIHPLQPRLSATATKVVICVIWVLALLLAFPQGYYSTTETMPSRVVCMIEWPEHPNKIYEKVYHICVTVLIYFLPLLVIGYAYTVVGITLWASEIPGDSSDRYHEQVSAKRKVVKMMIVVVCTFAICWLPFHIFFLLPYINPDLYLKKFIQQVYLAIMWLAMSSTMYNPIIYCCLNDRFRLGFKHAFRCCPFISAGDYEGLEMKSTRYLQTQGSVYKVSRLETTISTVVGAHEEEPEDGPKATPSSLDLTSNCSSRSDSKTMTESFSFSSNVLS

| Structure (SMILES) | inhibition (Substance-P receptor [1]) | bioavailability [2] | IC50 (Substance-P receptor [3]) | Remaining (Canis familiaris) |
| --- | --- | --- | --- | --- |
| COc1ccc(C(=O)NC(Cc2c[nH]c3ccccc23)CN(Cc2ccccc2OC)C(C)=O)cc1 (configuration not stated) | 13% | – | – | – |
| COc1ccccc1CN(CC(Cc1c[nH]c2ccccc12)NC(=O)Cc1ccccc1Cl)C(C)=O (configuration not stated) | 30% | – | – | – |
| CCOCC(=O)NC(Cc1c[nH]c2ccccc12)CN(Cc1ccccc1OC)C(C)=O (configuration not stated) | 4% | – | – | – |
| COc1ccc(CC(=O)NC(Cc2c[nH]c3ccccc23)CN(Cc2ccccc2OC)C(C)=O)cc1 (configuration not stated) | 81% | – | 9.7 nM | – |
| COc1ccc(OCC(=O)NC(Cc2c[nH]c3ccccc23)CN(Cc2ccccc2OC)C(C)=O)cc1 (configuration not stated) | 52% | – | 10.2 nM | – |
| COc1ccccc1CN(CC(Cc1c[nH]c2ccccc12)NC(=O)Cc1ccc2c(c1)OCCO2)C(C)=O (configuration not stated) | 46% | – | 8.3 nM | – |
| COc1ccccc1CN(C[C@@H](Cc1c[nH]c2ccccc12)NC(=O)COc1ccc(-c2csnn2)cc1)C(C)=O | – | 47% | 0.98 nM | 67% |
| COc1ccccc1CN(CC(Cc1c[nH]c2ccccc12)NC(=O)Cc1ccccc1)C(C)=O (configuration not stated) | 18% | – | – | – |
| COc1ccccc1CN(CC(Cc1c[nH]c2ccccc12)NC(=O)c1ccccc1Cl)C(C)=O (configuration not stated) | 0% | – | – | – |
| COc1ccccc1CN(CC(Cc1c[nH]c2ccccc12)NC(=O)COc1ccc(C(C)=O)cc1)C(C)=O (configuration not stated) | 68% | – | 3.5 nM | – |
| COc1ccccc1CN(C[C@@H](Cc1c[nH]c2ccccc12)NC(=O)CCC(=O)c1ccccc1)C(C)=O | 20% | – | 34 nM | – |
| COc1ccccc1CN(CC(Cc1c[nH]c2ccccc12)NC(=O)c1ccccc1)C(C)=O (configuration not stated) | 0% | – | – | – |
| COc1ccccc1CC(=O)NC(Cc1c[nH]c2ccccc12)CN(Cc1ccccc1OC)C(C)=O (configuration not stated) | 23% | – | – | – |
| COc1ccccc1CN(CC(Cc1c[nH]c2ccccc12)NC(=O)CCC(=O)c1ccc(F)cc1)C(C)=O (configuration not stated) | 66% | – | 6 nM | – |
| COc1ccccc1CN(CC(Cc1c[nH]c2ccccc12)NC(=O)COc1ccccc1OC)C(C)=O (configuration not stated) | 42% | – | 24 nM | – |
| COc1ccccc1CN(CC(Cc1c[nH]c2ccccc12)NC(=O)COc1ccc(Cl)cc1)C(C)=O (configuration not stated) | 19% | – | – | – |
| COc1cccc(OCC(=O)NC(Cc2c[nH]c3ccccc23)CN(Cc2ccccc2OC)C(C)=O)c1 (configuration not stated) | 3% | – | – | – |
| COc1ccccc1CN(CC(Cc1c[nH]c2ccccc12)NC(=O)COc1ccc(CO)cc1)C(C)=O (configuration not stated) | 87% | – | 0.82 nM | – |

Second part, led by results:

| inhibition (Substance-P receptor [1]) | bioavailability [2] | IC50 (Substance-P receptor [3]) | Structure (SMILES) | Remaining (Canis familiaris) |
| --- | --- | --- | --- | --- |
| 20% | – | – | COc1ccccc1CN(CC(Cc1c[nH]c2ccccc12)NC(=O)CCc1ccccc1)C(C)=O (configuration not stated) | – |
| – | 14% | 0.48 nM | COc1ccccc1CN(C[C@@H](Cc1c[nH]c2ccccc12)NC(=O)COc1ccc(-n2ccnc2)cc1)C(C)=O | 87% |
| 22% | – | – | COc1cccc(CC(=O)NC(Cc2c[nH]c3ccccc23)CN(Cc2ccccc2OC)C(C)=O)c1 (configuration not stated) | – |
| – | 36% | – | CC(=O)N(Cc1ccccc1Cl)C[C@@H](Cc1c[nH]c2ccccc12)NC(=O)COc1ccc(-n2ccnc2)cc1 | 96% |
| 63% | – | 3.3 nM | COc1ccc(C(=O)CCC(=O)NC(Cc2c[nH]c3ccccc23)CN(Cc2ccccc2OC)C(C)=O)cc1 (configuration not stated) | – |
| 49% | – | – | COc1ccccc1CN(CC(Cc1c[nH]c2ccccc12)NC(=O)CCC(=O)c1ccc(Cl)cc1)C(C)=O (configuration not stated) | – |
| 25% | – | – | COc1ccccc1CN(CC(Cc1c[nH]c2ccccc12)NC(=O)Cc1ccc(O)cc1)C(C)=O (configuration not stated) | – |
| 59% | – | 3.2 nM | COc1ccccc1CN(CC(Cc1c[nH]c2ccccc12)NC(=O)COc1ccc(O)cc1)C(C)=O (configuration not stated) | – |
| 41% | – | 10.8 nM | COc1ccccc1CN(CC(Cc1c[nH]c2ccccc12)NC(=O)CSc1ccccn1)C(C)=O (configuration not stated) | – |
| – | 9% | – | COc1ccccc1CN(C[C@@H](Cc1c[nH]c2ccccc12)NC(=O)CN1CCC(N2CCCCC2)CC1)C(C)=O [LANEPITANT] | – |
| – | 17% | 0.43 nM | COc1ccccc1CN(C[C@@H](Cc1c[nH]c2ccccc12)NC(=O)COc1ccc(CO)cc1)C(C)=O | 28% |
